From ChEMBL document CHEMBL5360527, “Synthesis, binding affinity, and inhibitory capacity of cyclodextrin-based multivalent glycan ligands for human galectin-3” (Bioorg Med Chem, 2022) come the findings set out here.

Assay [1] concerns the target T1, Galectin-3 (Homo sapiens, UniProt P17931). Kind of assay: Binding affinity to human galectin 3 assessed as relative affinity by surface plasma resonance analysis. In outline: (§1)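 Recombinant human Gal-3 amine-coupled to a CM5 chip (about 1000 RU) with an ethanolamine reference channel. Analytes were serially diluted in 0.01 M HEPES pH 7.4, 0.15 M NaCl and 0.005% P20, then run at 25 °C and 30 μL/min with 120 s association and 300 s dissociation, followed by 3 M MgCl2 regeneration. EC50 was taken from the fitted binding curve.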

Assay [2] concerns the target T1, Galectin-3. Kind of assay: Inhibition of human galectin 3 binding to human A549 cells incubated for 1 hr. It is filed as cell-based. The gist of the method: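 A549 cells were grown in plates, fixed, and blocked overnight at 4 °C with 3% BSA in PBS. Biotinylated Gal-3 (5 μg/ml), premixed with compound at 3–300 μM, was then added for 1 h at 4 °C. Bound Gal-3 was detected with streptavidin-HRP and TMB, stopped with 1 M HCl, and read at OD450. Percent inhibition came from a Gal-3 standard curve, and EC50 from a five-parameter asymmetric fit.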

Assay [3] deals with T1, Galectin-3. As to the kind of experiment: Binding affinity to human galectin 3 assessed as relative affinity per sugar unit on cyclodextrin by surface plasma resonance analysis. The gist of the method: as §1
Assay [4] has as its target T1, Galectin-3. Kind of assay: Binding affinity to human galectin 3 by surface plasma resonance analysis. In outline: as §1

T1 sequence (P17931 whole entry): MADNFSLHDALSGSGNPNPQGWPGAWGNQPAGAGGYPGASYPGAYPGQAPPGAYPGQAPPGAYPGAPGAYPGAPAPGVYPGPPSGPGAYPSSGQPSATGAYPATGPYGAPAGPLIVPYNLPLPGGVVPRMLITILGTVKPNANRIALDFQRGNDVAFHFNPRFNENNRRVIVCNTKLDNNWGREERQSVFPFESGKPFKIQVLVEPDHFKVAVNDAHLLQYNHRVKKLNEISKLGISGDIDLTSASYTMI

Turning to `CC(=O)N[C@H]1[C@@H](OCCOCCOCCN=[N+]=[N-])O[C@H](CO)[C@H](O)[C@@H]1O`, the relative binding affinity (RBA) on Galectin-3 [1] was less than 1.47.

By EC50 is commonly meant the concentration at which the effect is half-maximal. High values mean a need for much substance, low ones an effect from little substance. Take `O=C(CCc1cn(CCOCCOCCO[C@@H]2O[C@H](CO)[C@@H](O[C@@H]3O[C@H](CO)[C@H](O)[C@H](O)[C@H]3O)[C@H](O)[C@H]2O)nn1)NC[C@H]1O[C@@H]2O[C@H]3[C@H](O)[C@@H](O)[C@@H](O[C@H]4[C@H](O)[C@@H](O)[C@@H](O[C@H]5[C@H](O)[C@@H](O)[C@@H](O[C@H]6[C@H](O)[C@@H](O)[C@@H](O[C@H]7[C@H](O)[C@@H](O)[C@@H](O[C@H]8[C@H](O)[C@@H](O)[C@@H](O[C@H]1[C@H](O)[C@H]2O)O[C@@H]8CNC(=O)CCc1cn(CCOCCOCCO[C@@H]2O[C@H](CO)[C@@H](O[C@@H]8O[C@H](CO)[C@H](O)[C@H](O)[C@H]8O)[C@H](O)[C@H]2O)nn1)O[C@@H]7CNC(=O)CCc1cn(CCOCCOCCO[C@@H]2O[C@H](CO)[C@@H](O[C@@H]7O[C@H](CO)[C@H](O)[C@H](O)[C@H]7O)[C@H](O)[C@H]2O)nn1)O[C@@H]6CNC(=O)CCc1cn(CCOCCOCCO[C@@H]2O[C@H](CO)[C@@H](O[C@@H]6O[C@H](CO)[C@H](O)[C@H](O)[C@H]6O)[C@H](O)[C@H]2O)nn1)O[C@@H]5CNC(=O)CCc1cn(CCOCCOCCO[C@@H]2O[C@H](CO)[C@@H](O[C@@H]5O[C@H](CO)[C@H](O)[C@H](O)[C@H]5O)[C@H](O)[C@H]2O)nn1)O[C@@H]4CNC(=O)CCc1cn(CCOCCOCCO[C@@H]2O[C@H](CO)[C@@H](O[C@@H]4O[C@H](CO)[C@H](O)[C@H](O)[C@H]4O)[C@H](O)[C@H]2O)nn1)O[C@@H]3CNC(=O)CCc1cn(CCOCCOCCO[C@@H]2O[C@H](CO)[C@@H](O[C@@H]3O[C@H](CO)[C@H](O)[C@H](O)[C@H]3O)[C@H](O)[C@H]2O)nn1`: the EC50 amounted to 23.5 µM on Galectin-3 [2] and 25.3 µM on Galectin-3 [4]. Further, the relative binding affinity (RBA) on Galectin-3 [3] stood at 8.29; on Galectin-3 [1] it was 58.1.

Turning to `CC(=O)N[C@H]1[C@@H](OCCOCCOCCn2cc(CCC(=O)NC[C@H]3O[C@@H]4O[C@H]5[C@H](O)[C@@H](O)[C@@H](O[C@H]6[C@H](O)[C@@H](O)[C@@H](O[C@H]7[C@H](O)[C@@H](O)[C@@H](O[C@H]8[C@H](O)[C@@H](O)[C@@H](O[C@H]9[C@H](O)[C@@H](O)[C@@H](O[C@H]%10[C@H](O)[C@@H](O)[C@@H](O[C@H]3[C@H](O)[C@H]4O)O[C@@H]%10CNC(=O)CCc3cn(CCOCCOCCO[C@H]4O[C@H](CO)[C@H](O)[C@H](O)[C@H]4NC(C)=O)nn3)O[C@@H]9CNC(=O)CCc3cn(CCOCCOCCO[C@H]4O[C@H](CO)[C@H](O)[C@H](O)[C@H]4NC(C)=O)nn3)O[C@@H]8CNC(=O)CCc3cn(CCOCCOCCO[C@H]4O[C@H](CO)[C@H](O)[C@H](O)[C@H]4NC(C)=O)nn3)O[C@@H]7CNC(=O)CCc3cn(CCOCCOCCO[C@H]4O[C@H](CO)[C@H](O)[C@H](O)[C@H]4NC(C)=O)nn3)O[C@@H]6CNC(=O)CCc3cn(CCOCCOCCO[C@H]4O[C@H](CO)[C@H](O)[C@H](O)[C@H]4NC(C)=O)nn3)O[C@@H]5CNC(=O)CCc3cn(CCOCCOCCO[C@H]4O[C@H](CO)[C@H](O)[C@H](O)[C@H]4NC(C)=O)nn3)nn2)O[C@H](CO)[C@H](O)[C@@H]1O`, the EC50 turned out to be 1.5 µM at Galectin-3 [2] and 1.37 µM at Galectin-3 [4]. The relative binding affinity (RBA) on Galectin-3 [3] worked out at 153; at Galectin-3 [1], 1070.

As for `CC(=O)N[C@H]1[C@@H](OCCOCCOCCN=[N+]=[N-])O[C@H](CO)[C@H](O)[C@@H]1O[C@@H]1O[C@H](CO)[C@H](O)[C@H](O)[C@H]1O`, the relative binding affinity (RBA) on Galectin-3 [1] is less than 1.47.

As to `[N-]=[N+]=NCCOCCOCCO[C@@H]1O[C@H](CO)[C@@H](O[C@@H]2O[C@H](CO)[C@H](O)[C@H](O)[C@H]2O)[C@H](O)[C@H]1O`, the relative binding affinity (RBA) at Galectin-3 [1] is less than 1.47.

Regarding `CC(=O)N[C@H]1[C@@H](OCCOCCOCCn2cc(CCC(=O)NC[C@H]3O[C@@H]4O[C@H]5[C@H](O)[C@@H](O)[C@@H](O[C@H]6[C@H](O)[C@@H](O)[C@@H](O[C@H]7[C@H](O)[C@@H](O)[C@@H](O[C@H]8[C@H](O)[C@@H](O)[C@@H](O[C@H]9[C@H](O)[C@@H](O)[C@@H](O[C@H]%10[C@H](O)[C@@H](O)[C@@H](O[C@H]3[C@H](O)[C@H]4O)O[C@@H]%10CNC(=O)CCc3cn(CCOCCOCCO[C@H]4O[C@H](CO)[C@H](O)[C@H](O[C@@H]%10O[C@H](CO)[C@H](O)[C@H](O)[C@H]%10O)[C@H]4NC(C)=O)nn3)O[C@@H]9CNC(=O)CCc3cn(CCOCCOCCO[C@H]4O[C@H](CO)[C@H](O)[C@H](O[C@@H]9O[C@H](CO)[C@H](O)[C@H](O)[C@H]9O)[C@H]4NC(C)=O)nn3)O[C@@H]8CNC(=O)CCc3cn(CCOCCOCCO[C@H]4O[C@H](CO)[C@H](O)[C@H](O[C@@H]8O[C@H](CO)[C@H](O)[C@H](O)[C@H]8O)[C@H]4NC(C)=O)nn3)O[C@@H]7CNC(=O)CCc3cn(CCOCCOCCO[C@H]4O[C@H](CO)[C@H](O)[C@H](O[C@@H]7O[C@H](CO)[C@H](O)[C@H](O)[C@H]7O)[C@H]4NC(C)=O)nn3)O[C@@H]6CNC(=O)CCc3cn(CCOCCOCCO[C@H]4O[C@H](CO)[C@H](O)[C@H](O[C@@H]6O[C@H](CO)[C@H](O)[C@H](O)[C@H]6O)[C@H]4NC(C)=O)nn3)O[C@@H]5CNC(=O)CCc3cn(CCOCCOCCO[C@H]4O[C@H](CO)[C@H](O)[C@H](O[C@@H]5O[C@H](CO)[C@H](O)[C@H](O)[C@H]5O)[C@H]4NC(C)=O)nn3)nn2)O[C@H](CO)[C@H](O)[C@@H]1OC1O[C@H](CO)[C@H](O)[C@H](O)[C@H]1O` (stereo not given in full), the EC50 turned out to be 10.5 µM at Galectin-3 [2] and 3.16 µM at Galectin-3 [4]. The relative binding affinity (RBA) at Galectin-3 [3] came to 66.4; at Galectin-3 [1], 464.
